Our source for the self-cleavage values is the RNAGym collection of RNA variant scans (doi:10.1002/anie.201605470).

B1: Osa-1-4 twister ribozyme (parent)
chain: CCGCCUAACACUGCCAAUGCCGGUCCCAAGCCCGGAUAAAAGUGGAGGGGGCGG

In the data set the parent is B1. As to the kind of experiment: self-cleavage, relative activity (ratio to wild type); higher = more cleavage; co-transcriptional. The method in brief: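 In vitro transcription at 37 °C for 2 h allowed the twister ribozyme to cleave itself as it was made. Its 54-nucleotide Oryza sativa template had been synthesised with 97 % wild-type base and 1 % of each other base at the 48 positions downstream of the cleavage site. A template-switching oligonucleotide was used for reverse transcription, followed by PCR amplification and deep sequencing. Whether reads carried upstream sequence set the cleavage status, and relative activity is the fraction cleaved normalised to wild type.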
On to C15U G54A, for which the self-cleavage is 0.16.
For C15U G54U, the self-cleavage was 0.43.
On to C15U G54C, for which the self-cleavage was 0.14.
Then C15U G49C, with 0.04; and C15U G49A, with 0.05; and C15U G49U, with 0.04.
Then A16C A7U, with 0.15.
Then A16C A7C, with 0.07.
On to A16C A7G, for which the self-cleavage came to 0.17.
Then C15U G44A, with 0.08.
Then C15U G44C, with 0.23; and C15U G44U, with 0.16.
Regarding C15A C25A, the self-cleavage came out at 0.07.
With C15A C25U, the self-cleavage was found to be 0.08.
Then C15A C25G, with 0.04.
With A16C A39U, the self-cleavage was 0.95.
Turning to A16C A39C, the self-cleavage stood at 0.89.
Then A16C A39G, with 0.95; and C15G U12C, with 0.1.
For the variant C15G U12G, the self-cleavage turned out to be 0.15.
Consider C15G U12A, for which the self-cleavage stood at 0.13.
Then C15G G34U, with 0.13.
In the case of C15G G34C, the self-cleavage stood at 0.18.
Then C15G G34A, with 0.27.
Then C15G U24G, with 0.02; and C15G U24C, with 0.09.
As for C15G U24A, the self-cleavage was determined as 0.07.
For A16C C9U, the self-cleavage turned out to be 0.77.
Consider A16C C9G, for which the self-cleavage came out at 0.51.
Regarding A16C C9A, the self-cleavage amounted to 0.5.
Take C15G G30A: the self-cleavage turned out to be 0.03.
Then C15G G30U, with 0.06.
For C15G G30C, the self-cleavage was found to be 0.03.
With C15U C31A, the self-cleavage was 0.03.
On to C15U C31G, for which the self-cleavage came to 0.06.
In the case of C15U C31U, the self-cleavage came out at 0.06.
With C15U G48U, the self-cleavage worked out at 0.03.
As to C15U G48A, the self-cleavage amounted to 0.05.
Then C15U G48C, with 0.05; and A16C A46G, with 0.06; and A16C A46U, with 0.07.
Consider A16C A46C, for which the self-cleavage came out at 0.06.
In the case of C15A U37C, the self-cleavage worked out at 0.59.
In the case of C15A U37G, the self-cleavage was 0.78.
With C15A U37A, the self-cleavage came out at 0.51.
In the case of C15A C20G, the self-cleavage was 0.06.
Regarding C15A C20U, the self-cleavage was 0.65.
Then C15A C20A, with 0.52.
Then C15G G54U, with 0.35; and C15G G54A, with 0.19.
Then C15G G54C, with 0.16; and A16C A8U, with 0.19; and A16C A8C, with 0.13.
Take A16C A8G: the self-cleavage stood at 0.36.
Then C15G C33U, with 0.11; and C15G C33G, with 0.06; and C15G C33A, with 0.05.
Regarding C15U G47C, the self-cleavage was 0.05.
Then C15U G47U, with 0.05.
Turning to C15U G47A, the self-cleavage amounted to 0.06.
As to A16C, the self-cleavage turned out to be 0.97.
For C15U C52A, the self-cleavage amounted to 0.26.
For C15U C52G, the self-cleavage was found to be 0.41.
Consider C15U C52U, for which the self-cleavage is 0.48.
For C15A G51A, the self-cleavage turned out to be 0.1.
For the variant C15A G51U, the self-cleavage was determined as 0.07.
Turning to C15A G51C, the self-cleavage amounted to 0.04.
Regarding C15G G44A, the self-cleavage amounted to 0.12.
Then C15G G44U, with 0.17.
Consider C15G G44C, for which the self-cleavage was determined as 0.19.
Regarding C15U G35U, the self-cleavage amounted to 0.35.
As to C15U G35C, the self-cleavage amounted to 0.07.
Regarding C15U G35A, the self-cleavage worked out at 0.59.
Then C15G C52G, with 0.31; and C15G C52U, with 0.48; and C15G C52A, with 0.21.
With C15U C20A, the self-cleavage was 0.45.
Then C15U C20G, with 0.05; and C15U C20U, with 0.54; and C15G C9U, with 0.11.
As to C15G C9G, the self-cleavage worked out at 0.66.
Turning to C15G C9A, the self-cleavage turned out to be 0.06.
Then C15A G13C, with 0.04.
Then C15A G13U, with 0.02.
With C15A G13A, the self-cleavage worked out at 0.04.
With C15U C26A, the self-cleavage was 0.01.
Then C15U C26G, with 0.06.
As for C15U C26U, the self-cleavage worked out at 0.08.
As to C15U G13C, the self-cleavage came to 0.02.
In the case of C15U G13U, the self-cleavage came out at 0.02.
Turning to C15U G13A, the self-cleavage was 0.05.
Turning to C15A C27G, the self-cleavage was found to be 0.04.
Regarding C15A C27A, the self-cleavage came to 0.16.
Take C15A C27U: the self-cleavage came out at 0.07.
On to C15G G50A, for which the self-cleavage stood at 0.3.
For C15G G50U, the self-cleavage came out at 0.26.
Then C15G G50C, with 0.14; and A16C C14U, with 0.27.
As for A16C C14G, the self-cleavage is 0.29.
Then A16C C14A, with 0.08.
With C15U G34A, the self-cleavage turned out to be 0.21.
Regarding C15U G34C, the self-cleavage was 0.09.
Then C15U G34U, with 0.15.
On to C15A C26A, for which the self-cleavage is 0.05.
Regarding C15A C26G, the self-cleavage was 0.06.
On to C15A C26U, for which the self-cleavage worked out at 0.12.
In the case of C15A G30A, the self-cleavage came out at 0.02.
In the case of C15A G30C, the self-cleavage amounted to 0.04.
For the variant C15A G30U, the self-cleavage stood at 0.03.
As to A16C A36U, the self-cleavage was 0.99.
In the case of A16C A36C, the self-cleavage worked out at 0.33.
In the case of A16C A36G, the self-cleavage worked out at 1.01.
As to C15A G49A, the self-cleavage was determined as 0.05.
Consider C15A G49U, for which the self-cleavage stood at 0.05.
Then C15A G49C, with 0.04; and C15G U18C, with 0.54; and C15G U18G, with 0.37.
As to C15G U18A, the self-cleavage was 0.48.
For the variant C15U C21A, the self-cleavage is 0.09.
Then C15U C21G, with 0.04; and C15U C21U, with 0.46; and C15U G53U, with 0.1.
Then C15U G53A, with 0.12.
Regarding C15U G53C, the self-cleavage was determined as 0.05.
On to C15G G23A, for which the self-cleavage was determined as 0.14.
Then C15G G23C, with 0.07.
Regarding C15G G23U, the self-cleavage is 0.04.
As to C15U G23C, the self-cleavage was 0.03.
C15U G23U: the self-cleavage came out at 0.03.
For the variant C15U G23A, the self-cleavage was 0.06.
As to C15A U43A, the self-cleavage was 0.14.
With C15A U43C, the self-cleavage stood at 0.1.
As to C15A U43G, the self-cleavage was 0.11.
Then A16C C11G, with 0.17; and A16C C11A, with 0.58.
For the variant A16C C11U, the self-cleavage amounted to 0.86.
On to C15G, for which the self-cleavage came out at 0.54.
On to C15U, for which the self-cleavage was determined as 0.53.
On to C15A C32A, for which the self-cleavage was 0.08.
As to C15A C32G, the self-cleavage was determined as 0.07.
As for C15A C32U, the self-cleavage amounted to 0.07.
As for A16C A28U, the self-cleavage was determined as 0.76.
Then A16C A28C, with 0.83; and A16C A28G, with 0.16; and C15G G47C, with 0.06.
C15G G47U: the self-cleavage stood at 0.09.
Then C15G G47A, with 0.08; and C15A G22C, with 0.03; and C15A G22U, with 0.09.
For C15A G22A, the self-cleavage is 0.2.
Then C15U C25U, with 0.08.
For C15U C25A, the self-cleavage was 0.03.
Regarding C15U C25G, the self-cleavage is 0.04.
As to C15A C9U, the self-cleavage was found to be 0.19.
For the variant C15A C9G, the self-cleavage came to 0.14.
In the case of C15G C25G, the self-cleavage turned out to be 0.07.
As for C15G C25A, the self-cleavage came out at 0.05.
Then C15G C25U, with 0.12.
As to C15A U24C, the self-cleavage turned out to be 0.08.
Turning to C15A U24G, the self-cleavage turned out to be 0.02.
As to C15A U24A, the self-cleavage turned out to be 0.05.
As to C15A C52G, the self-cleavage was 0.32.
Take C15A C52U: the self-cleavage was found to be 0.57.
Consider C15A C52A, for which the self-cleavage was 0.23.
In the case of C15U C32U, the self-cleavage stood at 0.06.
Then C15U C32G, with 0.08; and C15U C32A, with 0.03.
